This is a sample that favours compounds with a hit; in the whole collection about 3.7% have one here.
b-catenin transl – beta-catenin nuclear translocation modulation | HeLa beta-catenin nuclear translocation, immunofluorescence imaging | nuclear translocation activity, % at 5 µM | 0.3% of 190,000 active | AID 1665;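 active = nuclear translocation activity above 50% at 5 µM, with a well cell count of 50 or more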;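 note: per-cell ratio of nuclear to cytoplasmic median beta-catenin stain intensity; plate controls were DMSO negative control for no effect and GSK-3 inhibitor IX positive control for full effect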
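Assay system: human HeLa cells, native beta-catenin; doses: 5 µM primary, 0.02–20 µM confirmation; incubation: compound treatment 24 h, 37°C, 5% CO2; technique: fluorescence imaging of beta-catenin antibody stain plus DAPI; measure: % activation, nuclear-to-cytoplasmic median beta-catenin signal ratio per cell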
MT stabilizer – stabilizes microtubules in HeLa cells; % tubulin-high responders, % at 10 µM; HeLa tubulin immunostaining HCS, 24 h; share of cells brighter than vehicle mean+2SD; 0.83% of 200,000 active; AID 2205;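 active = plate Z-score above 3 for both tubulin-high and condensed-nucleus cell shares, with cell loss under 80%, at 10 µM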;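 note: anti alpha tubulin signal scored within the nucleus-defined area of each cell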
Redox H2O2 prof – compounds producing H2O2 with reducing agent – biochemical, NIH compound library profiling, artefact control for MLSCN library redox annotation, primary screen; DTT-dependent redox cycling H2O2, phenol red/HRP absorbance; 100% = 100 µM peroxide control, 0% = buffer; 0.03% of 200,000 active; activation, % at 10 µM;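 active = activation of at least 50% relative to the plate's high and low controls in the primary single-dose screen; inactive = activation below 50%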;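 note: compound incubated with DTT at 0.8 mM final as the reducing agent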
KCC2 mod – modulators of human KCC2 chloride dependent transport; Q9H2X9; KCC2 cells, thallium flux FluoZin-2 fluorescence; B-score of Tl+ flux slope (higher = more flux/activation; lower = inhibition) at 10 µM; 2.2% of 190,000 active; AID 1456;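 active = thallium flux slope and its plate-corrected score both differing from the plate sample mean at a set confidence after two filtering rounds, in either direction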;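 note: slope of fluorescence scaled to starting intensity during 10 to 20 s after thallium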
ROMK primary – modulates human ROMK potassium channel activity; P48048; Tet-inducible ROMK, thallium flux fluorescence; actives lie on both sides; B-score at 10 µM; 2% of 130,000 active;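 active = signal ratio slope over the read window, or its plate-corrected B-score, at least 3 SD from the plate mean, either direction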;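 note: B-score of the F/F0 ratio slope over 7 to 12 s after thallium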
Target sequence (P48048 whole entry, looked up): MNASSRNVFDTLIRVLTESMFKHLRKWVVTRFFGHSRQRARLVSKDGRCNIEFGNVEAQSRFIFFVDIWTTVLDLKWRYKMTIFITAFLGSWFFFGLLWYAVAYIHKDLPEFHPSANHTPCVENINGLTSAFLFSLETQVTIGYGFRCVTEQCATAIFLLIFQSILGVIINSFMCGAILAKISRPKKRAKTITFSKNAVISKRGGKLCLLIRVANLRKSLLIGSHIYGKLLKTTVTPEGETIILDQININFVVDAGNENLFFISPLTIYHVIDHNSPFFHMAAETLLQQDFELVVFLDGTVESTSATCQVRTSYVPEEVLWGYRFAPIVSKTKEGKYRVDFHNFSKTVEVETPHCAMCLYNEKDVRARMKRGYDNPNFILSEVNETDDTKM
* hit, by the source's call.

COc1ccc(/C=C/C2=CC(C)(C)NC(=S)N2)cc1OC was read as b-catenin transl 0, MT stabilizer 3, Redox H2O2 prof -1, KCC2 mod -0.054 and ROMK primary 1.1.
C/C(Cc1ccccc1)=N\NC(=O)c1ccc(F)cc1 was read as b-catenin transl -1, MT stabilizer 5, Redox H2O2 prof 0, KCC2 mod -0.86 and ROMK primary 0.72.
For CCOC(=O)C1=C(C)N(c2ccc(C)cc2)C(=O)/C1=C\c1ccc(O)c(OC)c1 the results were b-catenin transl -1 and KCC2 mod 0.41.
`CS(=O)(=O)N(CC(=O)Nc1ccc(S(=O)(=O)N2CCOCC2)cc1)c1cccc(F)c1` gave b-catenin transl 1, MT stabilizer 4, Redox H2O2 prof 0, KCC2 mod -0.58 and ROMK primary 0.21.
For COc1ccc(OC)c(NS(=O)(=O)c2ccc(Br)s2)c1 the results were b-catenin transl -1, MT stabilizer 9.6*, Redox H2O2 prof -1, KCC2 mod 0.78 and ROMK primary 0.46.
Screening CC(=O)Nc1cccc(C(=O)Nc2ccccc2N2CCOCC2)c1 returned b-catenin transl -4, MT stabilizer 32*, Redox H2O2 prof 0, KCC2 mod -0.21 and ROMK primary -0.061.
CCOC(=O)CSC1=C(C#N)C(c2ccccc2OCC)C(C(=O)OCC)C(=O)N1 (configuration not stated) was read as b-catenin transl -7, MT stabilizer 3, Redox H2O2 prof 0 and ROMK primary -0.58.
Screening COc1ccc(OC)c(NS(=O)(=O)c2ccc(Cl)s2)c1 returned b-catenin transl -2, MT stabilizer 13, Redox H2O2 prof 2 and KCC2 mod -0.053.
COc1cc(C(=O)NCCOc2cccc3cccnc23)cc(OC)c1OC was read as b-catenin transl 41, MT stabilizer 40*, Redox H2O2 prof 0 and KCC2 mod -1.3.
`Clc1cc(Br)ccc1OCCOCCN1CCOCC1` gave b-catenin transl 112*, MT stabilizer 4, Redox H2O2 prof 0 and ROMK primary -0.36.
O=C(O)CCCNC(=O)c1ccccn1 was read as b-catenin transl 0, MT stabilizer 2, Redox H2O2 prof 0, KCC2 mod 0.17 and ROMK primary 0.28.
`Cc1ccc(C(=O)Nc2nc(-c3ccccc3)c(-c3ccccc3)o2)cc1` gave b-catenin transl -2, MT stabilizer 5, Redox H2O2 prof 0, KCC2 mod 31* and ROMK primary 1.1.
For O=C(NCc1cccs1)c1nc2c(nnn2Cc2ccccc2Cl)c(=O)[nH]1 the results were b-catenin transl -5, MT stabilizer 14, Redox H2O2 prof 0 and KCC2 mod -2.7*.
For O=C1CC(/C=C/c2ccccn2)=Nc2ccccc2N1 the results were b-catenin transl 0, MT stabilizer 7.4*, Redox H2O2 prof 0, KCC2 mod -0.46 and ROMK primary 0.64.
`CCC(=O)N1CCN(c2ccccc2NC(=O)c2ccc(-c3cccc([N+](=O)[O-])c3)o2)CC1` gave b-catenin transl 0, MT stabilizer 1, Redox H2O2 prof 0 and KCC2 mod -0.095.
`COc1cccc(NC(C)C(=O)Nc2cc([N+](=O)[O-])ccc2Cl)c1` (configuration not stated) gave MT stabilizer 5, Redox H2O2 prof -1, KCC2 mod -2.2 and ROMK primary 0.8.
Screening O=C(NC(=S)N(Cc1ccccc1)c1ccccn1)C1CCCCC1 returned b-catenin transl -2, MT stabilizer 4, Redox H2O2 prof 1 and KCC2 mod 0.03.
`CN(C1CCCCC1)S(=O)(=O)c1ccc(NC(=S)NC(=O)c2cccs2)cc1` gave MT stabilizer 2, Redox H2O2 prof -3 and KCC2 mod 17*.
`COc1ccc(OC)c(Cc2nnc(CCC(=O)NCc3ccc(C)s3)o2)c1` gave b-catenin transl -1, MT stabilizer 1, Redox H2O2 prof -1 and KCC2 mod 0.38.
Screening COc1ccc(S(=O)(=O)Nc2cc(Cl)ccc2OC)cc1 returned b-catenin transl 45, MT stabilizer 24*, Redox H2O2 prof 2 and KCC2 mod -0.38.
Screening O=C1CC(c2cccc([N+](=O)[O-])c2)c2cc3c(cc2N1)CCC3 (configuration not stated) returned b-catenin transl 0, MT stabilizer 26*, Redox H2O2 prof -1, KCC2 mod 0.5 and ROMK primary -0.84.
COC(=O)CN(c1ccccc1)S(=O)(=O)c1cc(Br)ccc1OC was read as b-catenin transl 1, MT stabilizer 4, Redox H2O2 prof 0, KCC2 mod -2.3 and ROMK primary -0.51.
`Cc1cc(=O)oc2c3c4c(cc12)OCCN4CCC3` gave b-catenin transl -1, MT stabilizer 2, Redox H2O2 prof 1 and KCC2 mod -1.4.
`COc1ccc(CCN2CC(C(=O)NC3CCCCC3)CC2=O)cc1OC` (configuration not stated) gave b-catenin transl -2, MT stabilizer 1, Redox H2O2 prof -1, KCC2 mod 0.65 and ROMK primary 0.49.
Screening CCOC(=O)c1cn(Cc2cccc(Cl)c2)c2cc(C)nn2c1=O returned b-catenin transl -1.
For COc1ccc(CCNc2oc(Cc3cccc4ccccc34)nc2C#N)cc1OC the results were MT stabilizer 3, Redox H2O2 prof 0 and KCC2 mod -2.9.
For Cc1ccccc1C(=O)NNC(=O)C(=O)Nc1cccc(Cl)c1C the results were b-catenin transl -1, MT stabilizer 1, Redox H2O2 prof 1 and KCC2 mod 46*.
`CC(C)C(c1nnnn1Cc1ccco1)N1CCN(C2CCCC2)CC1` (configuration not stated) gave b-catenin transl 0, MT stabilizer 4, Redox H2O2 prof 0 and ROMK primary -1.1.
For O=C(Nc1nc2ccc(S(=O)(=O)N3CCCC3)cc2s1)C1CCCCC1 the results were b-catenin transl 3, MT stabilizer 34*, Redox H2O2 prof -4 and KCC2 mod -0.58.
C=CCNC(=S)Nc1sc2c(c1C(=O)OCC)CC(C(C)C)OC2 (configuration not stated) was read as b-catenin transl 1, MT stabilizer 1, Redox H2O2 prof 3 and KCC2 mod 32*.
For COc1ccccc1NC(=S)N1CCN(C(=O)C2CCCO2)CC1 (configuration not stated) the results were b-catenin transl -2, MT stabilizer 1, Redox H2O2 prof 0, KCC2 mod 1.2 and ROMK primary 0.72.
Screening COc1ccc(-n2c(=O)c3c4c(sc3n(CC(N)=O)c2=O)CCCCC4)cc1 returned b-catenin transl 1, KCC2 mod 0.68 and ROMK primary 1.1.
Cc1cccc(C)c1NC(=S)N(CCCN1CCCCC1)Cc1ccco1 was read as b-catenin transl 0, MT stabilizer 1, Redox H2O2 prof 0, KCC2 mod 0.58 and ROMK primary 0.0071.
Cc1ccc(OC(C)C(=O)N=Nc2c(O)[nH]c3ccc([N+](=O)[O-])cc23)cc1 (configuration not stated) was read as b-catenin transl -1, MT stabilizer 16*, Redox H2O2 prof -1, KCC2 mod -1.7 and ROMK primary 1.6.
For CCOC(=O)Cc1csc(NC(=S)NC(=O)C(C)(C)C)n1 the results were b-catenin transl 9, MT stabilizer 2, Redox H2O2 prof 0, KCC2 mod 15* and ROMK primary -0.083.
